Screening data (PubChem)
Only some compounds are listed: those with a hit (about 2.1% of all), similar ones and a draw of the others.
miR122 inh – blocks miR-122 activity in Huh7 sensor cells; Huh7 miR-122 Renilla luciferase sensor, 48 h; neutral wells = 0, positive control = 100; activation (reporter increase), % at 12.5 µM; actives 0.3% (n = 340,000); AID 602342;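 active means mean replicate activation score at least 90 and every replicate individually at or above 90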;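 further: higher luciferase means less miR-122 activity so hits act as miR-122 inhibitors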
ARNT-TACC3 inh – disruptors of human ARNT/TACC3 interaction; Q9Y6A5; AlphaScreen His-ARNT PAS-B/GST-TACC3 binding, luminescence; TACC3 fragment carries E629A point mutation; inhibition, % at 9.99 µM; actives 0.66% (n = 390,000); AID 623870;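 active means mean inhibition of replicates at least 50% and at least half of replicates each reaching 50%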;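 further: 0% = complete ARNT plus TACC3 wells and 100% = ARNT alone without TACC3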
CAL PDZ FP-1 – CAL PDZ (human) peptide binding inhibition | purified CAL PDZ, TMR-peptide fluorescence polarization, 1 h | Q9HD26 | inhibition, % at 24.9 µM | AID 602252 | actives 0.92% (n = 300,000);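 active means mean inhibition of at least 30% with at least half of replicates also reaching 30%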;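 further: 0% = DMSO neutral control and 100% = excess unlabeled competitor peptide PRC23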
CAL PDZ FP-2 – human CAL PDZ-peptide interaction inhibition | actives 0.02% (n = 330,000) | purified CAL PDZ, TMR-peptide fluorescence polarization, 1 h | inhibition, % at 20 µM | Q9HD26 | AID 504414;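 active means highest replicate inhibition of at least 40%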;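 further: plate controls were DMSO neutral control wells for no effect and unlabeled competitor peptide control wells for full effect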
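System: purified tagged CAL PDZ domain construct (CerCALP). Schedule: 1 h incubation at room temperature before polarization reading. Medium: 25 mM sodium phosphate pH 7.4, 150 mM NaCl, TCEP, IgG, Thesit. Read-out: percent inhibition from loss of millipolarization. Measured by: FP readout, S and P plane fluorescence. Probe or stimulus: fluorescent TMR peptide probe.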
SR-BI DiI-HDL act – enhances SR-BI lipid uptake from DiI-HDL; CHO ldlA[mSR-BI] cells, DiI-HDL uptake fluorescence, 3 h; 100 = double the neutral-control signal; activation, % at 12.5 µM; actives 0.096% (n = 320,000);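 active means mean replicate activation of at least 60% and every replicate at or above 60%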;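 further: 0% = median plate neutral-control signal and 100% = twice that signal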
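System: CHO ldlA[mSR-BI] cells / Medium: HEPES-buffered (25 mM, pH 7.4) F12 plus 0.5% BSA / Probe or stimulus: labelled HDL, 10 µg/mL / Doses: single compound concentration, delivered by pin transfer / Schedule: 3 h, 37 °C / Measured by: DiI fluorescence, bottom read / Measure: cell-associated DiI fluorescence as measure of HDL uptake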
SR-BI HDL uptake – mouse SR-BI HDL lipid transfer inhibition; Q61009; ldlA[mSR-BI] CHO cells, DiI-HDL uptake fluorescence, 3 h; inhibition, % at 12.5 µM; actives 0.96% (n = 320,000); AID 488896;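 active means mean replicate inhibition of at least 70% and a set share of replicates each scoring 70 or more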;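 further: 0% = median of neutral control wells and 100% = median of positive control wells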
Target sequence (Q61009 whole entry, looked up): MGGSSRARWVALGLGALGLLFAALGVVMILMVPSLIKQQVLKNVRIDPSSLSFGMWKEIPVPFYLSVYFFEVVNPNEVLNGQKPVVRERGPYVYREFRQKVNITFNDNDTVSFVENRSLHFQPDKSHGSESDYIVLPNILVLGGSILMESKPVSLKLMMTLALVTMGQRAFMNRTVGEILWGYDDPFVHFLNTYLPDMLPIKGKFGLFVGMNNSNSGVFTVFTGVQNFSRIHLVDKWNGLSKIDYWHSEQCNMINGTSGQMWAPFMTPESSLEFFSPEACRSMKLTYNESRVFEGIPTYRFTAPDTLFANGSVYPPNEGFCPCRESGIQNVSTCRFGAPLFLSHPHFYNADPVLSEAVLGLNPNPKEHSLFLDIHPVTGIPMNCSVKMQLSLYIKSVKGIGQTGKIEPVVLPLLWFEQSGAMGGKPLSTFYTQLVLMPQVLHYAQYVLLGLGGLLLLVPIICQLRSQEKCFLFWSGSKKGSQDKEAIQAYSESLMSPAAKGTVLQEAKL
Numbers without * were called inactive; . = no result given; [ ] = dose if it differs, or a comment.

SMILES	miR122 inh	ARNT-TACC3 inh	CAL PDZ FP-1	CAL PDZ FP-2	SR-BI DiI-HDL act	SR-BI HDL uptake
O=C(NCC1CC1)[C@H]1[C@H](CO)[C@H]2Cn3c(ccc(C4=CCCCC4)c3=O)[C@H]2N1Cc1ccccc1F	-7.6[16.7 µM]	6.4	.	.	.	.
C[C@@H]1CN([C@@H](C)CO)C(=O)c2cccc(NC(=O)c3ccncc3)c2O[C@H]1CN(C)Cc1ccc(C(F)(F)F)cc1	33.6[16.7 µM]	-5.3	.	.	.	.
Cc1noc(C)c1NC(=O)N(C)C[C@H]1OCCCC[C@@H](C)Oc2ccc(NS(C)(=O)=O)cc2C(=O)N([C@H](C)CO)C[C@H]1C	2.2[16.7 µM]	-1.7	.	.	.	.
COc1cnc(-c2ccccn2)nc1Sc1ccc(F)cc1	.	45.7*	-0.8	-1.4	-14.2	14.2
O=C(N/N=C/c1cccnc1)c1cccc(F)c1	0.9	-13.9	51.6*	.	2.0	-2.0
COc1ccccc1-n1c2nc3ccccc3nc2c2c(=O)n(-c3cc(C)cc(C)c3)cnc21	.	.	-4.1	-2.5	-78.7	78.7*
CCn1cc(/C=C(\NC(=O)c2ccccc2)C(=O)NCCCn2ccnc2)c2ccccc21	165.4*	.	.	.	.	.
COc1ccccc1NS(=O)(=O)c1cc(NC(=O)c2cccs2)ccc1N1CCOCC1	111.7*	-4.3	-1.8	-0.7	.	.
C[C@@H]1CN([C@@H](C)CO)C(=O)CCCn2cc(nn2)CO[C@H]1CN(C)C	5.7[16.7 µM]	.	.	.	.	.
Cn1cnc(S(=O)(=O)N[C@@H]2CC[C@H](CC(=O)Nc3ccc(-c4ccccc4)cc3)O[C@@H]2CO)c1	.	-10.4	.	.	.	.
CC1(C)NC(=O)N(CC(=O)OCC(=O)c2ccc(F)cc2)C1=O	-4.0	-12.0	-8.0	-0.6	152.2*	-152.2
CC(C)C(=O)Nc1nnc(S(=O)(=O)N(C)c2ccc(Cl)cc2)s1	.	-10.8	44.9*	.	14.7	-14.7
CC1=CC2=C(OC1N(C)C)c1cccc3cccc(c13)C2=O (stereo not drawn)	-5.6	-8.4	38.6*	.	5.8	-5.8
COc1ccc(NC(=O)c2cc(-c3ccc(C)o3)nc3ccccc23)c(OC)c1	-2.7	.	.	.	.	.
O=C(Nc1cccc(O)c1)c1cc(-c2ccc3c(c2)OCO3)on1	0.7	2.5	60.3*	-3.0	3.1	-3.1
CN(C)CCCNC1CS(=O)(=O)CC1O (stereo not drawn)	-1.5	3.3	-2.0	-1.2	.	-2.6
C[C@@H]1CN([C@H](C)CO)C(=O)c2cc(C#CCN(C)C)cnc2O[C@H]1CN(C)Cc1ccccn1	-1.6[16.7 µM]	-5.4	.	.	.	.
COc1ccc(/C=N/NC(=O)c2cccc(NC(C)=O)c2)c(OC)c1	.	-3.0	-10.4	.	-8.5	8.6
COc1ccccc1NC(=O)N[C@H]1C=C[C@@H](CC(=O)NCc2ccc(Cl)c(Cl)c2)O[C@@H]1CO	-15.8[16.7 µM]	2.3	.	.	.	.
CN(C)C(=O)C[C@H]1CC[C@H]2[C@@H](COc3ccc(NC(=O)Nc4cccc(Cl)c4)cc3C(=O)N2C)O1	36.7[16.7 µM]	-5.1	.	.	.	.
NC(=S)N/N=C/c1ccc(-c2ccc(Cl)c(Cl)c2)o1	12.9	-2.7	-2.0	-0.2	-85.5	85.5*
COc1cc2ccccc2cc1C(=O)Nc1ccccc1N1CCN(S(C)(=O)=O)CC1	-2.9	11.3	-8.0	.	-88.5	88.5*
COc1ccc(NC(=O)c2cc3ccccc3cc2OC)cc1OC	.	3.4	-3.5	0.3	-70.4	70.4*
O=C(CC1SCCNC1=O)Nc1cccc(Cl)c1 (stereo not drawn)	4.8	13.5	-1.9	-0.6	19.5	-19.5
Cc1cc(Nc2nc3ccccc3[nH]c2=O)n(-c2ccccc2)n1	-10.5	-2.2	-0.8	-3.7	-15.9	15.9
SMILES	miR122 inh	ARNT-TACC3 inh	CAL PDZ FP-1	CAL PDZ FP-2	SR-BI DiI-HDL act	SR-BI HDL uptake
O=C1C=C(c2ccccc2)OC(c2ccccc2)O1 (stereo not drawn)	-3.6	-4.1	47.0*	-7.9	8.0	-8.0
CCC(=O)N1CCN(c2ccc(Cl)cc2NC(=O)c2ccc(N3CCCC3)c([N+](=O)[O-])c2)CC1	-5.3	5.5	5.6	-0.9	-76.2	76.2*
O=C(C[C@@H]1C[C@H]2c3cc(NS(=O)(=O)c4ccc(F)cc4)ccc3O[C@H]2[C@H](CO)O1)N1CCc2ccccc2C1	-5.8[16.7 µM]	11.3	.	.	.	.
CC(C)Cc1nc2oc3c(NCC(C)O)ncnc3c2c2c1CCCC2 (stereo not drawn)	7.6	-6.1	42.6*	-2.0	-63.7	63.7
O=C(Nc1ccc([N+](=O)[O-])cn1)c1cc(-c2cccc(Cl)c2)nc2ccccc12	.	-3.8	-0.8	-2.7	-77.1	77.1*
CCOC(=O)C1CCCN(Cc2nc(N)nc(Nc3ccccc3)n2)C1 (stereo not drawn)	-3.0	47.7*	-3.1	-2.5	-7.0	7.0
COc1ccc(CCNC(=O)[C@@]2(Cc3ccccc3I)c3ccccc3C(=O)N(Cc3ccccc3OC)[C@H]2c2ccc(CO)cc2)cc1	.	9.2	.	.	.	.
COc1ccccc1NC(=O)NNC(=O)c1ccc2ccccc2c1O	-0.2	-1.6	-3.4	19.9	-12.8	12.8
CCOC(=O)C1(CCc2ccccc2)CCN(C(=O)C2CCOCC2)CC1	0.6	-8.1	-0.1	0.1	-80.3	80.3*
C[C@H]1CN([C@@H](C)CO)C(=O)c2cc(C#CCN(C)C)cnc2O[C@@H]1CN(C)S(=O)(=O)c1ccccc1	7.4[16.7 µM]	0.5	.	.	.	.
CCCNC(=O)N1C[C@@H](C)[C@H](OC)CN(C)C(=O)c2ccc(NC(=O)CCC)cc2OC[C@@H]1C	.	-9.5	.	.	.	.
O=C(OCC(=O)N1CCOCC1)c1cc2ccccc2oc1=O	-7.3	-0.2	.	-0.5	21.1	-21.1
CCOc1ccccc1NC(=O)CSc1ccc2nnc(-c3cccnc3)n2n1	.	32.8	-1.5	-0.1	-0.7	0.7
O=C(CSc1ccc2nnc(-c3ccccn3)n2n1)Nc1nccs1	-1.3	60.4*	3.0	-1.4	12.2	-12.2
Cc1nn(C)cc1NC(=O)C[C@H]1CC[C@@H]2[C@@H](COc3ccc(NC(=O)C4CCC4)cc3C(=O)N2C)O1	1.8[16.7 µM]	.	.	.	.	.
NC(=O)N/N=C\c1cc(Br)ccc1O	.	11.5	-1.3	-1.2	15.0	-15.0
CCO[C@H]1OC(C(=O)N2CCCC2)=C[C@@H](c2ccc(C(F)(F)F)cc2)[C@@H]1CCCO	.	8.5	.	.	.	.
CC(C)NC(=O)c1cc2c(=O)n3ccccc3nc2s1	0.8	-7.0	-5.2	-0.3	12.6	-12.6
